This is an account of results in ChEMBL document CHEMBL1140964, “1,8-Naphthyridines VII. New substituted 5-amino[1,2,4]triazolo[4,3-a][1,8]naphthyridine-6-carboxamides and their isosteric analogues, exhibiting notable anti-inflammatory and/or analgesic activities, but no acute gastrolesivity” (Eur J Med Chem, 2008).

For data set [1], the system named is Rattus norvegicus. Description: Antiinflammatory activity against carrageenan-induced paw edema in Wistar rat at 12.5 mg/kg, po dose administered 1 hr before carrageenan challenge assessed after 3 hrs. In kind it is functional. The method, boiled down:
(§1)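 Wistar rats (250–300 g, either sex), fasted overnight, dosed by oral gavage with the compound suspended in 0.5% methylcellulose. Controls received vehicle alone, with 8–10 animals per group. Dosing started at 100 mg/kg and was halved stepwise. Carrageenan (1%, 0.1 mL) was injected subplantar 1 h post-dose. Paw volume was measured by plethysmometer immediately and at 3 h, and % inhibition of swelling was calculated versus controls (Student's t-test).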
(In general: The carrageenan paw model is a standard test of acute inflammation.)

Data set [2] has as its system Rattus norvegicus. Briefly: Antiinflammatory activity against carrageenan-induced paw edema in Wistar rat at 6.25 mg/kg, po dose administered 1 hr before carrageenan challenge assessed after 3 hrs. Type of data set: functional. In short, it runs like this: as §1
Data set [3] has as its system Mus musculus. Description: Sedative activity in Swiss mouse assessed as inhibition on spontaneous locomotor activity at 25 mg/kg, po measured for every 5 mins during 60 to 90 mins. In kind it is functional, organism-based. On the set-up: dose 25 mg/kg, route oral. The method, boiled down:
(§2)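 Fasted Swiss mice (25–35 g, either sex) were given compound orally in 0.5% methylcellulose or vehicle. Each mouse was placed alone in a photobeam-type activity cage, with counts recorded every 5 min for 90 min. Pulses from the final 30 min were scored, with testing run 9:00–13:00. Percent inhibition was calculated versus controls (Student's t-test).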

The subject of data set [4] is Mus musculus. Briefly: Antinociceptive activity in Swiss mouse assessed as inhibition of acetic acid-induced writhing response at 100 mg/kg, po dose administered 1 hr before acetic acid challenge measured for 30 mins. Type of data set: functional. In short, it runs like this: (§3)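 Swiss mice (25–35 g, either sex), fasted overnight, received compound orally in 0.5% methylcellulose or vehicle, with 8–10 per group. Testing started at 100 mg/kg with successive twofold dose reductions. Writhes were counted for 30 min after acetic acid injection. Percent inhibition of the writhing response was calculated versus vehicle controls (Student's t-test).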
(In general: An intraperitoneal irritant provokes the stretching counted in writhing tests.)

For data set [5], the system named is Mus musculus. Description: Sedative activity in Swiss mouse assessed as inhibition of spontaneous locomotor activity at 100 mg/kg, po dose measured for every 5 mins during 60 to 90 mins. In kind it is organism-based. On the set-up: dose 100 mg/kg, route oral. The method, boiled down: as §2
Data set [6] deals with Rattus norvegicus. Briefly: Antiinflammatory activity against carrageenan-induced paw edema in Wistar rat at 50 mg/kg, po dose administered 1 hr before carrageenan challenge assessed after 3 hrs. Type of data set: functional. The method, boiled down:
as §1

The test system of data set [7] is Mus musculus. Description: Antinociceptive activity in Swiss mouse assessed as inhibition of acetic acid-induced writhing response at 50 mg/kg, po dose administered 1 hr before acetic acid challenge measured for 30 mins. In kind it is functional. In short, it runs like this:
as §3

Data set [8] deals with Rattus norvegicus. Briefly: Antiinflammatory activity against carrageenan-induced paw edema in Wistar rat at 100 mg/kg, po dose administered 1 hr before carrageenan challenge assessed after 3 hrs. In kind it is functional. The method, boiled down: as §1
For data set [9], the system named is Mus musculus. Description: Antinociceptive activity in Swiss mouse assessed as inhibition of acetic acid-induced writhing response at 6.25 mg/kg, po dose administered 1 hr before acetic acid challenge measured for 30 mins. In kind it is functional. In short, it runs like this:
as §3

Data set [10] relates to Mus musculus. Briefly: Sedative activity in Swiss mouse assessed as inhibition on spontaneous locomotor activity at 12.5 mg/kg, po dose measured for every 5 mins during 60 to 90 mins. Type of data set: ADME, organism-based. Set-up: dose 12.5 mg/kg, route oral. In short, it runs like this: as §2
Data set [11] deals with Mus musculus. Briefly: Sedative activity in Swiss mouse assessed as inhibition on spontaneous locomotor activity at 6.25 mg/kg, po measured for every 5 mins during 60 to 90 mins. In kind it is ADME, organism-based. On the set-up: dose 6.25 mg/kg, route oral. The method, boiled down:
as §2

Data set [12] has as its system Rattus norvegicus. Description: Antiinflammatory activity against carrageenan-induced paw edema in Wistar rat at 25 mg/kg, po dose administered 1 hr before carrageenan challenge assessed after 3 hrs. Type of data set: functional. The method, boiled down: as §1
For data set [13], the system named is Mus musculus. Briefly: Antinociceptive activity in Swiss mouse assessed as inhibition of acetic acid-induced writhing response at 12.5 mg/kg, po dose administered 1 hr before acetic acid challenge measured for 30 mins. Type of data set: functional. The method, boiled down:
as §3

Data set [14] deals with Mus musculus. Description: Antinociceptive activity in Swiss mouse assessed as inhibition of acetic acid-induced writhing response at 25 mg/kg, po dose administered 1 hr before acetic acid challenge measured for 30 mins. Type of data set: functional. In short, it runs like this:
as §3

The subject of data set [15] is Mus musculus. Description: Antinociceptive activity in Swiss mouse assessed as inhibition of acetic acid-induced writhing response at 3.12 mg/kg, po dose administered 1 hr before acetic acid challenge measured for 30 mins. Type of data set: functional.
Data set [16] has as its system Mus musculus. Briefly: Antinociceptive activity in Swiss mouse assessed as inhibition of acetic acid-induced writhing response at 1.6 mg/kg, po dose administered 1 hr before acetic acid challenge measured for 30 mins. Type of data set: functional.
Data set [17] concerns Rattus norvegicus. Description: Acute gastrolesivity in Wistar rat assessed as appearance of gastric lesions at 200 mg/kg, po after 5 hrs. On the set-up: dose 200 mg/kg, route oral. In kind it is toxicity, organism-based, Stomach. Conditions: in vivo. In short, it runs like this:
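Wistar rats (250–300 g, either sex), fasted overnight, given the compound orally at 200 mg kg-1 as a suspension in 0.5% methylcellulose by gavage (1 mL/100 g); 8 rats per compound. Stomachs were fixed in 2% formalin, opened along the greater curvature, and examined under a stereomicroscope by a blinded observer. The result is the number of rats with gastric damage over the number treated.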

Data set [18] deals with Mus musculus. Briefly: Antinociceptive activity in Swiss mouse assessed as inhibition of acetic acid-induced writhing response at 200 mg/kg, po dose administered 1 hr before acetic acid challenge measured for 30 mins. Type of data set: functional.
Data set [19] deals with Mus musculus. Briefly: Antinociceptive activity in Swiss mouse assessed as inhibition of acetic acid-induced writhing response at 0.8 mg/kg, po dose administered 1 hr before acetic acid challenge measured for 30 mins. Type of data set: functional.
Data set [20] concerns Rattus norvegicus. Briefly: Antiinflammatory activity against carrageenan-induced paw edema in Wistar rat at 200 mg/kg, po dose administered 1 hr before carrageenan challenge assessed after 3 hrs. Type of data set: functional.
In data set [21] the test system is Rattus norvegicus. Description: Antiinflammatory activity against carrageenan-induced paw edema in Wistar rat at 3.12 mg/kg, po dose administered 1 hr before carrageenan challenge assessed after 3 hrs. In kind it is functional.
Data set [22] is filed under the species Mus musculus. Briefly: animal or person. Conditions: Swiss, po, read-out: INH.
Data set [23] has as its system Rattus norvegicus. Description: Antiinflammatory activity against carrageenan-induced paw edema in Wistar rat at 10 mg/kg, po dose administered 1 hr before carrageenan challenge assessed after 3 hrs. In kind it is functional.

Each structure is given as a SMILES string.

In general, inhibition refers to the share of the control response that was lost under treatment.

For the molecule `CCC(CC)Nc1c(C(=O)N(CC)CC)c2nnc(C(C)C)n2c2ncccc12`, the inhibition in vivo at 12.5 mg/kg in [1] stood at 45%; in data set [13], 49%. The values for the inhibition in vivo at 6.25 mg/kg in [2] and in data set [9] were 11% and 36%, respectively. Further, the inhibition at 25 mg/kg in data set [3] was determined as 70%. Further, the inhibition in vivo at 100 mg/kg in data set [4] worked out at 91%; in data set [8] it was 50%. For the same molecule, the inhibition at 100 mg/kg in data set [5] was 97%. Besides, the figures for the inhibition in vivo at 50 mg/kg in [6] and in [7] were 47% and 75%, respectively. Further, the inhibition at 12.5 mg/kg in data set [10] stood at 92%. In addition, the inhibition at 6.25 mg/kg in data set [11] turned out to be 81%. Besides, the figures for the inhibition in vivo at 25 mg/kg in data set [12] and in data set [14] were 47% and 58%, respectively. Further, in [15], the inhibition in vivo at 3.12 mg/kg stood at 18%.
Take `CCN(CC)C(=O)c1c(N2CCN(C)CC2)c2cccnc2n2c(C(C)C)nnc12`: the inhibition at 25 mg/kg in [3] was 99%. In addition, the inhibition in vivo at 100 mg/kg in data set [4] was found to be 88%; in data set [8], 23%. Moreover, in [5], the inhibition at 100 mg/kg amounted to 94%. Besides, the inhibition in vivo at 1.6 mg/kg in data set [16] was 39%. For the same molecule, the Activity result in data set [17] is reported as “Non-toxic”. Moreover, the inhibition in vivo at 50 mg/kg in [7] is 85%. Moreover, the inhibition in vivo at 200 mg/kg turned out to be 86% in data set [18] and 34% in data set [20]. Besides, in [9], the inhibition in vivo at 6.25 mg/kg is 83%. For the same molecule, the inhibition at 12.5 mg/kg in data set [10] is 74%. In [19], the inhibition in vivo at 0.8 mg/kg turned out to be 3%. The inhibition at 6.25 mg/kg in data set [11] was determined as 19%. For the same molecule, the inhibition in vivo at 12.5 mg/kg in [13] was determined as 92%. The inhibition in vivo at 25 mg/kg in data set [14] was 90%. For the same molecule, the inhibition in vivo at 3.12 mg/kg in [15] stood at 85%.
`CCNc1c(C(=O)N(CC)CC)c2nnc(C(C)C)n2c2ncccc12` came in with an inhibition in vivo at 3.12 mg/kg in data set [21] of 9%. The inhibition in vivo at 12.5 mg/kg in data set [1] came to 35%. In data set [2], this molecule returned an inhibition in vivo at 6.25 mg/kg of 33%. The figures for the inhibition in vivo at 100 mg/kg in data set [4] and in data set [8] were 100% and 63%, respectively. Further, the inhibition at 100 mg/kg in data set [5] was found to be 13%. Also, the inhibition in vivo at 50 mg/kg in [6] is 63%; in [7], 20%. In data set [17], the Activity result is recorded as “Non-toxic”. Also, the inhibition in vivo at 200 mg/kg was determined as 100% in [18] and 65% in data set [20]. In addition, in data set [12], the inhibition in vivo at 25 mg/kg stood at 61%.
Take `COc1ccc2c(c1)c(CC(=O)O)c(C)n2C(=O)c1ccc(Cl)cc1` [INDOMETHACIN]: the inhibition in vivo at 10 mg/kg in data set [22] came to 84%; in data set [23], 51%.
